Assays:
RAW264.7 [1] = assay: Suppression of LPS-induced NO production in mouse RAW264.7 cells by fluorometric assay; type: functional, cell-based
How it was run: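 RAW264.7 cells were seeded at 1 × 10⁵ cells/well and incubated overnight. Supernatant was removed and cells were stimulated with 10 ng/mL LPS plus graded compound concentrations for 20 h at 37 °C, 5% CO₂. The medium was phenol red-free RPMI1640 with 1% heat-inactivated FBS. Compounds came from 10 mM DMF stocks diluted in medium. Supernatant nitrite was read with DAN, then NaOH, as fluorescence at ex 355/em 460 nm.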

RAW264.7 [2] = assay: Suppression of LPS-induced IL6 production in mouse RAW264.7 cells; type: functional, cell-based
How it was run: (§1)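 IC50 is the concentration cutting TNF-α or IL-6 production to 50% of control. Values are means ± SD from three or four experiments.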

RAW264.7 [3] = assay: Suppression of LPS-induced TNFalpha production in mouse RAW264.7 cells; type: functional, cell-based; how it was run: as §1
Mus musculus [4] = assay: Suppression of LPS-induced serum NO production in mouse endotoxin shock model at 10 mg/kg, iv administered 1 hr before LPS challenge by fluorometric assay
Mus musculus [5] = assay: Suppression of LPS-induced serum NO production in mouse endotoxin shock model at 3 mg/kg, iv administered 1 hr before LPS challenge by fluorometric assay
Mus musculus [6] = assay: Protective effect against lethal septic shock in mouse endotoxin shock model assessed as survival at 10 mg/kg, iv; type: functional, organism-based; parameters: dose 10 mg/kg
How it was run: (§2)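 Mice got a lethal LPS dose of 7 mg/kg ip. Compound was given iv 1 h before LPS, in 10% (w/v) glucuronylglucosyl-β-cyclodextrin sodium salt. Survival was recorded over 7 days after LPS, with 7–10 mice per group.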

Mus musculus [7] = assay: Protective effect against lethal septic shock in mouse endotoxin shock model assessed as survival at 1 mg/kg, iv; type: functional, organism-based; parameters: dose 1 mg/kg; how it was run: as §2
Mus musculus [8] = assay: Suppression of LPS-induced serum NO production in mouse endotoxin shock model at 1 mg/kg, iv administered 1 hr before LPS challenge by fluorometric assay
Mus musculus [9] = assay: Protective effect against lethal septic shock in iv dosed mouse endotoxin shock model; type: functional
How it was run: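 Mice challenged with a lethal dose of LPS (7 mg/kg ip). Compounds were dissolved in 10% (w/v) glucuronylglucosyl-beta-cyclodextrin sodium salt and given intravenously at 1, 3 and 10 mg/kg, 1 h before LPS. Vehicle-dosed mice served as controls. Survival was recorded for 7 days after challenge and reported as survivors/total. ED50 is given in mg/kg.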

Structure (SMILES) | IC50 (RAW264.7 [1]; Mus musculus, RAW264.7) | also measured
CCOC(=O)C1=CCCCC1S(=O)(=O)Cc1ccc(F)cc1Cl (stereo in doubt; (-)-10a) |  | IC50 (RAW264.7 [1]; raw264.7): 10000 nM
CCOC(=O)C1=CCCCC1S(=O)(=O)Cc1cccc(F)c1F (stereo not given) | 100 nM | 
CCCC(=O)C1=CCCCC1S(=O)(=O)Cc1ccc(F)cc1Cl (stereo not given) | 11 nM | 
CCOC(=O)C1=CCCCC1NS(=O)(=O)c1ccc(F)cc1Cl (stereo not given) | > 10000 nM | 
CC(C)OC(=O)C1=CCCCC1S(=O)(=O)Cc1ccc(F)cc1Cl (stereo not given) | 100 nM | 
O=S(=O)(Cc1ccc(F)cc1Cl)C1CCCC=C1CO (stereo not given) | > 10000 nM | 
CCOC(=O)C1=CCCCC1S(=O)(=O)Cc1cc2ccccc2o1 (stereo not given) | 134 nM | 
CCC(=O)C1=CCCCC1S(=O)(=O)Cc1ccc(F)cc1Cl (stereo not given) | 64 nM | 
COC(=O)C1=CCCCC1S(=O)(=O)Cc1ccc(F)cc1Cl (stereo not given) | 99 nM | 
CCOC(=O)C1=CCCCC1S(=O)(=O)Cc1cc(Cl)ccc1F (stereo not given) | 23 nM | 
CCOC(=O)C1=CCCCC1S(=O)(=O)Cc1ccc(F)c(Cl)c1 (stereo not given) | 13 nM | 
CCOC(=O)C1=CCCCC1S(=O)(=O)C(C)c1ccccc1 (stereo in doubt; 19a) |  | IC50 (RAW264.7 [1]; raw264.7): 100 nM
CCOC(=O)C1=CCCCC1S(=O)(=O)Cc1c[nH]c2ccccc12 (stereo not given) | 1010 nM | 
CCOC(=O)C1=CCCCC1S(=O)(=O)C(C)c1ccc(F)cc1Cl (single isomer, unassigned; (-)) |  | IC50 (RAW264.7 [1]; raw264.7): 1300 nM
CCOC(=O)C1=CCCCC1S(=O)(=O)Cc1cccc(Cl)c1Cl (stereo not given) | 65 nM | 
CCOC(=O)C1=CCCCC1S(=O)(=O)C(CF)c1ccc(F)cc1Cl (stereo in doubt; 26a) |  | IC50 (RAW264.7 [1]; raw264.7): 435 nM
CCOC(=O)C1=CCCCC1S(=O)(=O)C(C)c1ccc(F)cc1Cl (stereo in doubt; 22a) |  | IC50 (RAW264.7 [2]): 5.8 nM; IC50 (RAW264.7 [3]): 42 nM; IC50 (RAW264.7 [1]; raw264.7): 14 nM
CCOC(=O)C1=CCCCC1S(=O)(=O)Cc1ccccc1 (stereo not given) | 101 nM | 
CC(=O)OCC1=CCCCC1S(=O)(=O)Cc1ccc(F)cc1Cl (stereo not given) | > 10000 nM | 
CCOC(=O)C1=CCCCC1S(=O)(=O)Cc1ccccc1Cl (stereo in doubt; 10e) |  | IC50 (RAW264.7 [1]; raw264.7): 14 nM
CCOC(=O)C1=CCCCC1S(=O)(=O)Cc1ccc(F)cc1F (stereo not given) | 14 nM | 
CCOC(=O)C1=CCCCC1S(=O)(=O)C(C)c1ccccc1 (stereo in doubt; 19b) |  | IC50 (RAW264.7 [1]; raw264.7): 1320 nM
CCOC(=O)C1=CCCCC1S(=O)(=O)C(C)c1ccc(F)cc1Cl (single isomer, unassigned; (+)) |  | IC50 (RAW264.7 [1]; raw264.7): 4 nM
CCOC(=O)C1=CCCCC1S(=O)(=O)Cc1ccc(F)cc1Cl (single isomer, unassigned; (+)) |  | IC50 (RAW264.7 [1]; raw264.7): 5.7 nM

Structure (SMILES) | IC50 (RAW264.7 [1]; Mus musculus, RAW264.7) | also measured
CCOC(=O)C1=CCCCC1S(=O)(=O)Cc1coc2ccccc12 (stereo not given) | 106 nM | 
CCC(O)C1=CCCCC1S(=O)(=O)Cc1ccc(F)cc1Cl (stereo not given) | > 10000 nM | 
CCOC(=O)C1=CCCCC1S(=O)(=O)Cc1cccc(Cl)c1F (stereo not given) | 12 nM | 
CCOC(=O)C1=CCCCC1S(=O)(=O)Oc1ccc(F)cc1Cl (stereo not given) | 904 nM | 
CCOC(=O)C1=CCCCC1S(=O)(=O)Cc1ccccc1F (stereo not given) | 97 nM | 
CCCCOC(=O)C1=CCCCC1S(=O)(=O)Cc1ccc(F)cc1Cl (stereo not given) | 103 nM | 
CCOC(=O)C1=CCCCC1S(=O)(=O)Cc1ccsc1 (stereo not given) | 105 nM | 
CCOC(=O)C1=CCCCC1S(=O)(=O)Cc1ccncc1 (stereo not given) | 1410 nM | 
CCOC(=O)C1=CCCC[C@H]1S(=O)(=O)[C@@H](C)c1ccc(F)cc1Cl |  | inhibition in vivo at 10 mg/kg (Mus musculus [4]): 78%; inhibition in vivo at 3 mg/kg (Mus musculus [5]): 55.7%; Activity (Mus musculus [6]): Non-toxic; IC50 (RAW264.7 [2]): 1.8 nM; IC50 (RAW264.7 [3]): 20 nM; Activity (Mus musculus [7]): Toxic; inhibition in vivo at 1 mg/kg (Mus musculus [8]): -10.1%; ED50 (Mus musculus [9]): 5.6 mg/kg
CCOC(=O)C1=CCCCC1S(=O)(=O)Cc1ccc(Cl)cc1Cl (stereo not given) | 60 nM | 
CCOC(=O)C1=CCCCC1S(=O)(=O)Cc1ccc(Cl)cc1 (stereo not given) | 101 nM | 
CCOC(=O)C1=CCCCC1S(=O)(=O)C(CF)c1ccc(F)cc1Cl (stereo in doubt; 26b) | 729 nM | 
CCOC(=O)C1=CCCCC1S(=O)(=O)Cc1ccc(F)cc1Cl (stereo in doubt; 10a) |  | IC50 (RAW264.7 [2]): 4.8 nM; IC50 (RAW264.7 [3]): 21 nM; IC50 (RAW264.7 [1]; raw264.7): 10 nM
CCOC(=O)C1=CCCCC1S(=O)(=O)Cc1ccccc1Cl (single isomer, unassigned; (-)) |  | IC50 (RAW264.7 [1]; raw264.7): 1200 nM
CCOC(=O)C1=CCCCC1S(=O)(=O)Nc1ccc(F)cc1Cl (stereo not given) | 4.5 nM | 
CCOC(=O)C1=CCCCC1S(=O)(=O)Cc1ccc(Cl)cc1F (stereo not given) | 104 nM | 
CCOC(=O)C1=CCCC[C@H]1S(=O)(=O)Cc1ccc(F)cc1Cl |  | inhibition in vivo at 10 mg/kg (Mus musculus [4]): 76%; inhibition in vivo at 3 mg/kg (Mus musculus [5]): 54%; Activity (Mus musculus [6]): Non-toxic; IC50 (RAW264.7 [2]): 1.5 nM; IC50 (RAW264.7 [3]): 8.3 nM; inhibition in vivo at 1 mg/kg (Mus musculus [8]): 27%; ED50 (Mus musculus [9]): 1.85 mg/kg
CCOC(=O)C1=CCCCC1S(=O)(=O)Cc1cc2ccccc2s1 (stereo not given) | 101 nM | 
CCCOC(=O)C1=CCCCC1S(=O)(=O)Cc1ccc(F)cc1Cl (stereo not given) | 14 nM | 
CCOC(=O)C1=CCCCC1S(=O)(=O)Cc1ccc(Cl)c(Cl)c1 (stereo not given) | 53 nM | 
CCOC(=O)C1=CCCCC1SCc1ccc(F)cc1Cl (stereo not given) | 5640 nM | 
CCOC(=O)C1=CCCCC1S(=O)(=O)Cc1ccccc1Cl (single isomer, unassigned; (+)) |  | IC50 (RAW264.7 [1]; raw264.7): 11 nM
CCOC(=O)C1=CCCCC1S(=O)(=O)Cc1cccc(Cl)c1 (stereo not given) | 14 nM | 
CCOC(=O)C1=CCCCC1S(=O)(=O)C(C)c1ccc(F)cc1Cl (stereo in doubt; 22b) |  | IC50 (RAW264.7 [1]; raw264.7): 102 nM
